Laboratory results taken from ChEMBL document CHEMBL4732173, “Easily accessed nitroquinolones exhibiting potent and selective anti-tubercular activity” (Eur J Med Chem, 2021).

Legend:
[1] = Solubility of the compound in screening media; type: physicochemical
[2] = Solubility of the compound in DMSO; type: physicochemical
[3] = system: Mycobacterium ulcerans; assay: Antibacterial activity against Mycobacterium ulcerans assessed as bacterial metabolic acativity at 10 ug/ml incubated for 8 days followed by addition of Alamar blue for 3 days by Alamar blue dye based fluorescence analysis; type: functional; details: dose 10 µg/ml; time 8 day
How it was run: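 Tested in triplicate. Remaining metabolic activity (%PC) was calculated as blank-corrected fluorescence of each treated well divided by that of the untreated control.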

N#Cc1cccc(Cn2cc(C(=O)NCCOCCO)c(=O)c3cc([N+](=O)[O-])ccc32)c1
solubility [1]: Soluble | solubility [2]: Insoluble

N#Cc1cccc(Cn2cc(C(=O)NCCNCCO)c(=O)c3cc([N+](=O)[O-])ccc32)c1
Activity [3]: >90% | solubility [1]: Soluble | solubility [2]: Insoluble

O=C(NO)c1cn(Cc2cccc(Cl)c2)c2ccc([N+](=O)[O-])cc2c1=O
solubility [1]: Soluble | solubility [2]: Insoluble

O=C(NCCNCCO)c1cn(Cc2ccc(F)cc2)c2ccc([N+](=O)[O-])cc2c1=O
Activity [3]: >90% | solubility [1]: Soluble | solubility [2]: Insoluble

O=C(NCCN1CCOCC1)c1cn(Cc2cccc(Cl)c2)c2ccc([N+](=O)[O-])cc2c1=O
solubility [1]: Soluble | solubility [2]: Insoluble

O=C(NCCOCCO)c1cn(Cc2ccc(F)cc2)c2ccc([N+](=O)[O-])cc2c1=O
Activity [3]: >90% | solubility [1]: Soluble | solubility [2]: Insoluble

CCOC(=O)c1c[nH]c2c(C(F)(F)F)cc([N+](=O)[O-])cc2c1=O
Activity [3]: >90% | solubility [1]: Soluble | solubility [2]: Insoluble

COCCNC(=O)c1cn(Cc2cccc(Cl)c2)c2ccc([N+](=O)[O-])cc2c1=O
Activity [3]: >90% | solubility [1]: Soluble | solubility [2]: Insoluble

O=C(NCCNCCO)c1cn(Cc2cccc(F)c2)c2ccc([N+](=O)[O-])cc2c1=O
Activity [3]: >90% | solubility [1]: Soluble | solubility [2]: Insoluble

O=C(NCCN1CCOCC1)c1cn(Cc2cccc(Br)c2)c2ccc([N+](=O)[O-])cc2c1=O
solubility [1]: Soluble | solubility [2]: Insoluble

N#Cc1cccc(Cn2cc(C(=O)NO)c(=O)c3cc([N+](=O)[O-])ccc32)c1
solubility [1]: Soluble | solubility [2]: Insoluble

COCCNC(=O)c1cn(Cc2cccc(C#N)c2)c2ccc([N+](=O)[O-])cc2c1=O
solubility [1]: Soluble | solubility [2]: Insoluble

O=C(NO)c1cn(Cc2cccc(F)c2)c2ccc([N+](=O)[O-])cc2c1=O
solubility [1]: Soluble | solubility [2]: Insoluble

O=C(NCCN1CCOCC1)c1cn(Cc2cccc(F)c2)c2ccc([N+](=O)[O-])cc2c1=O
solubility [1]: Soluble | solubility [2]: Insoluble

N#Cc1cccc(Cn2cc(C(=O)O)c(=O)c3cc([N+](=O)[O-])ccc32)c1
solubility [1]: Soluble | solubility [2]: Insoluble

COCCNC(=O)c1cn(Cc2cccc(F)c2)c2ccc([N+](=O)[O-])cc2c1=O
solubility [1]: Soluble | solubility [2]: Insoluble

COCCNC(=O)c1cn(Cc2ccc(F)cc2)c2ccc([N+](=O)[O-])cc2c1=O
Activity [3]: >90% | solubility [1]: Soluble | solubility [2]: Insoluble

O=C(NO)c1cn(Cc2cccc(Br)c2)c2ccc([N+](=O)[O-])cc2c1=O
solubility [1]: Soluble | solubility [2]: Insoluble

O=C(NCCOCCO)c1cn(Cc2cccc(Cl)c2)c2ccc([N+](=O)[O-])cc2c1=O
solubility [1]: Soluble | solubility [2]: Insoluble

O=C(NCCOCCO)c1cn(Cc2cccc(F)c2)c2ccc([N+](=O)[O-])cc2c1=O
solubility [1]: Soluble | solubility [2]: Insoluble

COCCNC(=O)c1cn(Cc2ccc(C#N)cc2)c2ccc([N+](=O)[O-])cc2c1=O
solubility [1]: Soluble | solubility [2]: Insoluble

N#Cc1ccc(Cn2cc(C(=O)NCCOCCO)c(=O)c3cc([N+](=O)[O-])ccc32)cc1
solubility [1]: Soluble | solubility [2]: Insoluble

N#Cc1ccc(Cn2cc(C(=O)NCCNCCO)c(=O)c3cc([N+](=O)[O-])ccc32)cc1
solubility [1]: Soluble | solubility [2]: Insoluble
